Measurements reported in ChEMBL document CHEMBL4425113, “Chromenopyrazole, a Versatile Cannabinoid Scaffold with in Vivo Activity in a Model of Multiple Sclerosis” (J Med Chem, 2016).
pEC50, pIC50, pKi: −log10 of the molar value. Activity calls are given as the source filed them. The rule behind the calls is not given here.

Assays:
Cannabinoid receptor 1 [1] = target: T1, Cannabinoid receptor 1 (Homo sapiens, UniProt P21554); test: biochemical; assay type: cell-based, HEK293
Cannabinoid receptor 2 [2] = target: T2, Cannabinoid receptor 2 (Homo sapiens, UniProt P34972); test: Displacement of [3H]-CP55940 from human CB2 receptor expressed in HEK293 cell membranes after 90 mins by liquid scintillation counting method
Homo sapiens [3] = organism: Homo sapiens; test: Selectivity ratio of Ki for human CB1 receptor to Ki for human CB2 receptor
Method in brief: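 Membranes from cells transfected with hCB1 (8 μg/well; Tris 50 mM, MgCl2 5 mM, EDTA 2.5 mM, BSA 0.5 mg/mL, pH 7.4) or hCB2 (4 μg/well; EGTA 2.5 mM, BSA 1 mg/mL, pH 7.5); [3H]CP55940, 90 min at 30 °C. […] Nonspecific binding 10 μM WIN55212-2; GF/C filtration, scintillation; ≥3 experiments in triplicate.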

Cannabinoid receptor 2 [4] = target: T2, Cannabinoid receptor 2; test: Agonist activity at human CB2 receptor expressed in HEK293 cell membranes assessed as induction of [35S]-GTPgammaS binding after 60 mins by liquid scintillation spectrometric method; assay type: functional
[5] = Binding affinity to PDEA modified AGP (unknown origin) at 40 uM by surface plasmon resonance method; assay type: ADME; settings: human, isolated protein
Cannabinoid receptor 2 [6] = target: T2, Cannabinoid receptor 2; test: Partial agonist activity at human CB2 receptor expressed in HEK293 cell membranes assessed as inhibition of forskolin-stimulated cAMP accumulation at 200 nM after 60 mins by HTRF assay; assay type: functional, cell-based
Method in brief: (§1)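 HEK293 cells stably expressing hCB2, 5.000 cells/well, forskolin-stimulated; Lance-Ultra TR-FRET cAMP kit, 60 min room temperature with HTRF reagents; 665/620 nm ratio converted to cAMP via standard curve; forskolin level set to 100%.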

Cannabinoid receptor 2 [7] = target: T2, Cannabinoid receptor 2; test: Partial agonist activity at human CB2 receptor expressed in HEK293 cell membranes assessed as inhibition of forskolin-stimulated cAMP accumulation at 1 uM after 60 mins by HTRF assay; assay type: functional, cell-based
Method in brief: as §1

Cannabinoid receptor 2 [8] = target: T2, Cannabinoid receptor 2; test: Agonist activity at human CB2 receptor expressed in HEK293 cell membranes assessed as inhibition of forskolin-stimulated cAMP accumulation at 200 nM after 60 mins by HTRF assay; assay type: functional, cell-based
Method in brief: as §1

Cannabinoid receptor 2 [9] = target: T2, Cannabinoid receptor 2; test: Agonist activity at human CB2 receptor expressed in HEK293 cell membranes assessed as inhibition of forskolin-stimulated cAMP accumulation at 1 uM after 60 mins by HTRF assay; assay type: functional, cell-based
Method in brief: as §1

Cannabinoid receptor 2 [10] = target: T2, Cannabinoid receptor 2; test: Agonist activity at human CB2 receptor expressed in HEK293 cell membranes assessed as inhibition of forskolin-stimulated cAMP accumulation after 60 mins by HTRF assay; assay type: functional, cell-based
Cannabinoid receptor 1 [11] = target: T1, Cannabinoid receptor 1; test: Agonist activity at human CB1 receptor expressed in HEK293 cell membranes assessed as induction of [35S]-GTPgammaS binding after 60 mins by liquid scintillation spectrometric method; assay type: functional
Homo sapiens [12] = organism: Homo sapiens; test: Selectivity ratio of Ki for human CB2 receptor to Ki for human CB1 receptor

T2 sequence (P34972 whole entry): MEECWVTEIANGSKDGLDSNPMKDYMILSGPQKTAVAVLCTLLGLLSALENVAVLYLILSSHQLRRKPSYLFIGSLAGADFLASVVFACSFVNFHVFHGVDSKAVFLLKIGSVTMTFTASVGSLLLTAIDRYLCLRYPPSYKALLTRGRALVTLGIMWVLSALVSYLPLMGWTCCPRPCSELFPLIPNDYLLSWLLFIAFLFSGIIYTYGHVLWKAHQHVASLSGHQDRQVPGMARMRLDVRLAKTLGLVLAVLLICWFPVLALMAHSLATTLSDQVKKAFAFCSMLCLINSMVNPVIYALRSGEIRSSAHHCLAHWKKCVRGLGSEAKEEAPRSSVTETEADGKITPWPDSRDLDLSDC
T1 sequence (P21554 whole entry): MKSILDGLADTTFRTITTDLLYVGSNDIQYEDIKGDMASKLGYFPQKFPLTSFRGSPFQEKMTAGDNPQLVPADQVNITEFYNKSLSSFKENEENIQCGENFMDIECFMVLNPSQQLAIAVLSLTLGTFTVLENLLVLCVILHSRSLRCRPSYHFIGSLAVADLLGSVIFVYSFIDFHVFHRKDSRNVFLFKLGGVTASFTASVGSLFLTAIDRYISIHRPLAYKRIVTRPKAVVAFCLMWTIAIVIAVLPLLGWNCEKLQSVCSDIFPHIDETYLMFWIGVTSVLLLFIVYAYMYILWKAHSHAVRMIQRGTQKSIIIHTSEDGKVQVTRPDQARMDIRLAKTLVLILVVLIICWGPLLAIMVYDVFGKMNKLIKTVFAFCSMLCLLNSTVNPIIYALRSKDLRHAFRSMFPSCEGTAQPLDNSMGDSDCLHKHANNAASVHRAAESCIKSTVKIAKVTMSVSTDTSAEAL

Compound	pKi (Cannabinoid receptor 1 [1])	pKi (Cannabinoid receptor 2 [2])	Ratio Ki (Homo sapiens [3])	other results
CCCCCCC(C)(C)c1cc(OCc2ccccc2)c2c(c1)OC(C)(C)c1cn(CC)nc1-2	6.17	6.67	3.1	
CCCCCCC(C)(C)c1cc(OC)c([C@H]2C=C(CO)[C@@H]3C[C@H]2C3(C)C)c(OC)c1				Emax (Cannabinoid receptor 2 [4]): 91%
CCCCCCC(C)(C)c1cc(O)c2c(c1)OC(C)(C)c1cnn(-c3cccc(OC)c3)c1-2	5.19	6.25	11.5	
CCCCCCC(C)(C)c1cc(O)c2c(c1)OC(C)(C)c1cnn(C3CCCCC3)c1-2	5.94	7.27	21.5	PB [5]: Active
CCCCCCC(C)(C)c1cc(OC)c2c(c1)OC(C)(C)c1cn[nH]c1-2	6.57	7.06	3.1	PB [5]: Active
CCCCCCC(C)(C)c1cc(OCCCO)c2c(c1)OC(C)(C)c1cn[nH]c1-2	6.35	7.59	17.3	inhibition (Cannabinoid receptor 2 [6]): Active; inhibition (Cannabinoid receptor 2 [7]): Active; PB [5]: Active
CCCCCCC(C)(C)c1cc2c(c3c1CCCO3)-c1nn(CC)cc1C(C)(C)O2	< 4.40	6.92	> 330	inhibition (Cannabinoid receptor 2 [8]): Active; inhibition (Cannabinoid receptor 2 [9]): Active; Emax (Cannabinoid receptor 2 [10]): 98%; pIC50 (Cannabinoid receptor 2 [10]): 7.59
CCCCCCC(C)(C)c1cc(O)c2c(c1)OC(C)(C)c1cnn(-c3ccc(Cl)c(Cl)c3)c1-2			1.9	pKi (Cannabinoid receptor 1 [1]; hek293): 6.29; pKi (Cannabinoid receptor 2 [2]; hek293): 6.57
CCCCCCC(C)(C)c1cc(OCCO)c2c(c1)OC(C)(C)c1cn[nH]c1-2	7.19	8.44	18	inhibition (Cannabinoid receptor 2 [8]): Active; inhibition (Cannabinoid receptor 2 [9]): Active; Emax (Cannabinoid receptor 2 [10]): 95%; pIC50 (Cannabinoid receptor 2 [10]): 7.67; Emax (Cannabinoid receptor 2 [4]): 110%
C=C(C)[C@@H]1CCC(C)=C[C@H]1c1c(O)cc(CCCCC)cc1O [CANNABIDIOL]				PB [5]: Active
CCCCCCC(C)(C)c1cc(OCCCO)c2c(c1)OC(C)(C)c1cnoc1-2	6.48	7.18	5.1	inhibition (Cannabinoid receptor 2 [8]): Active; inhibition (Cannabinoid receptor 2 [9]): Active; Emax (Cannabinoid receptor 2 [10]): 91%; pIC50 (Cannabinoid receptor 2 [10]): 7.85; Emax (Cannabinoid receptor 2 [4]): 96%
CCCCCCC(C)(C)c1cc(OC)c2c(c1)OC(C)(C)c1cnn(CC)c1-2	5.30	6.80	31.6	inhibition (Cannabinoid receptor 2 [6]): Active; inhibition (Cannabinoid receptor 2 [7]): Active
CCCCCCC(C)(C)c1cc(O)c2c(c1)OC(C)(C)c1cn(CCO)nc1-2	7.26	7.40	1.4	pEC50 (Cannabinoid receptor 1 [11]): 6.52
CCCCCCC(C)(C)c1cc(OC)c2c(c1)OC(C)(C)c1cnn(-c3ccc(Cl)cc3Cl)c1-2	5.77	5.83		
CCCCCCC(C)(C)c1cc(OCCCO)c2c(c1)OC(C)(C)c1cnn(-c3ccc(Cl)c(Cl)c3)c1-2	< 4.40	< 4.40		
CCCCCCC(C)(C)c1cc(OCCCO)c2c(c1)OC(C)(C)c1cn(C)nc1-2	< 4.40	6.44	> 110	
CCCCCCC(C)(C)c1cc(OCc2ccccc2)c2c(c1)OC(C)(C)c1cn[nH]c1-2	7.65	7.03		Ratio Ki (Homo sapiens [12]): 4.2; inhibition (Cannabinoid receptor 2 [6]): Active; inhibition (Cannabinoid receptor 2 [7]): Active; pEC50 (Cannabinoid receptor 1 [11]): 6.72
CCCCCCC(C)(C)c1cc(OC)c2c(c1)OC(C)(C)c1cnn(-c3ccc(Cl)c(Cl)c3)c1-2	5.63	5.65		
CCCCCCC(C)(C)c1cc(O)c2c(c1)OC(C)(C)c1cnn(-c3cc(F)cc(F)c3)c1-2	< 4.40	< 4.40		
CCCCCCC(C)(C)c1cc(OCCCBr)c2c(c1)OC(C)(C)c1cn(C)nc1-2	5.83	7.11	19.1	inhibition (Cannabinoid receptor 2 [6]): Active; inhibition (Cannabinoid receptor 2 [7]): Active; PB [5]: Active
CCCCCCC(C)(C)c1cc(OCC)c2c(c1)OC(C)(C)c1cnn(-c3ccc(Cl)c(Cl)c3)c1-2	< 4.40	5.45	> 11.3	

Compound	pKi (Cannabinoid receptor 1 [1])	pKi (Cannabinoid receptor 2 [2])	Ratio Ki (Homo sapiens [3])	other results
CCCCCCC(C)(C)c1cc(OC)c2c(c1)OC(C)(C)c1cn(CC)nc1-2	5.53	7.03	31.8	inhibition (Cannabinoid receptor 2 [6]): Active; inhibition (Cannabinoid receptor 2 [7]): Active; PB [5]: Active
CCCCCCC(C)(C)c1cc(O)c2c(c1)OC(C)(C)c1cn(CO)nc1-2	6.66	7.23	3.7	
CCCCCCC(C)(C)c1cc(O)c2c(c1)OC(C)(C)c1cnn(-c3ccc(Cl)cc3Cl)c1-2				pKi (Cannabinoid receptor 1 [1]; hek293): 8.28; Ratio Ki (Homo sapiens [12]): > 7500
CCCCCCC(C)(C)c1cc(O)c2c(c1)OC(C)(C)c1cnoc1-2	7.81	8.28	2.9	inhibition (Cannabinoid receptor 2 [8]): Active; inhibition (Cannabinoid receptor 2 [9]): Active; Emax (Cannabinoid receptor 2 [10]): 98%; pIC50 (Cannabinoid receptor 2 [10]): 6.87; Emax (Cannabinoid receptor 2 [4]): 114%; pEC50 (Cannabinoid receptor 1 [11]): 7.80; PB [5]: Active
CCCCCCC(C)(C)c1cc2c(c3c1CCCO3)-c1c(cnn1CC)C(C)(C)O2	< 5.00	6.25	> 17.7	PB [5]: Active
CCCCCCC(C)(C)c1cc(OCc2ccccc2)c2c(c1)OC(C)(C)c1cnn(-c3ccc(Cl)c(Cl)c3)c1-2	< 4.40	5.43	> 10.7	
CCCCCCC(C)(C)c1cc(O)c2c(c1)OC(C)(C)c1cnn(CCO)c1-2	7.72	6.44		Ratio Ki (Homo sapiens [12]): 19.1
CCCC(C)(C)c1ccc2c(c1)OC(C)(C)[C@@H]1CC=C(C)C[C@@H]21				Emax (Cannabinoid receptor 2 [10]): 98%; pIC50 (Cannabinoid receptor 2 [10]): 7.09
CCCCC/C=C\C/C=C\C/C=C\C/C=C\CCCC(=O)NCCO [ANANDAMIDE]				PB [5]: Active
CCCCCCC(C)(C)c1cc(OCCO)c2c(c1)OC(C)(C)c1cn(CC)nc1-2	5.19	6.68	31	PB [5]: Active
CCCCCCC(C)(C)c1cc(OCCCBr)c2c(c1)OC(C)(C)c1cn(CC)nc1-2	6.18	7.06	7.5	
CCCCCCC(C)(C)c1cc(OCc2ccccc2)c2c(c1)OC(C)(C)c1cn(C)nc1-2	6.15	6.68	3.3	
CCCCCCC(C)(C)c1cc(OCCCO)c2c(c1)OC(C)(C)c1cnn(-c3ccc(Cl)cc3Cl)c1-2	< 4.40	< 4.40		
CCCCCCC(C)(C)c1cc(O)c2c(c1)OC(C)(C)c1cn[nH]c1-2				pKi (Cannabinoid receptor 1 [1]; hek293): 7.55; Ratio Ki (Homo sapiens [12]): > 1400
CCCCCCC(C)(C)c1cc(OCc2ccccc2)c2c(c1)OC(C)(C)c1cnn(-c3ccc(Cl)cc3Cl)c1-2	< 4.40	< 4.40		
CCCCCCC(C)(C)c1cc(O)c2c(c1)OC(C)(C)c1cn(C)nc1-2				pKi (Cannabinoid receptor 1 [1]; hek293): 7.85; Ratio Ki (Homo sapiens [12]): > 2500
CCCCCCC(C)(C)c1cc(O)c2c(c1)OC(C)(C)c1cn(CC)nc1-2				pKi (Cannabinoid receptor 1 [1]; hek293): 7.73; Ratio Ki (Homo sapiens [12]): > 2000
CCCCCCC(C)(C)c1cc(OCc2ccccc2)c2c(c1)OC(C)(C)c1cnn(CC)c1-2	6.21	6.53	2	
CCCCC/C=C\C/C=C\C/C=C\C/C=C\CCCC(=O)OC(CO)CO [2-ARACHIDONOYLGLYCEROL]				PB [5]: Active
CCCCCCC(C)(C)c1cc(O)c2c(c1)OC(C)(C)c1cnn(CC)c1-2				pKi (Cannabinoid receptor 1 [1]; hek293): 8.35; Ratio Ki (Homo sapiens [12]): > 8000
CCCCCCC(C)(C)c1cc(OCCCO)c2c(c1)OC(C)(C)c1cnn(CC)c1-2	5.79	6.36	3.6	
